Six compounds from ChEMBL document CHEMBL1828627, “High-throughput-screening-based identification and structure-activity relationship characterization defined (S)-2-(1-aminoisobutyl)-1-(3-chlorobenzyl)benzimidazole as a highly antimycotic agent nontoxic to cell lines” (J Med Chem, 2011) can be followed below.

The nature of series [1]: Selectivity index of CC50 for human HeLa cells to IC50 for Candida albicans SC5314 infected in HeLa cells. In outline: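 Selectivity index calculated as CC50/IC50. CC50 is the half-maximal cytotoxic concentration in HeLa cells; IC50 is the half-maximal antimycotic concentration in the C. albicans–infected HeLa assay. Both come from 5-day fluorescein diacetate viability readouts.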

In series [2] the test system is Candida albicans. The series can be described thus: Antifungal activity against Candida albicans DSMZ 11949 by broth dilution method. It is filed as functional. In a few lines: (§1)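 MICs by broth microdilution following CLSI M27-A3 for yeasts, with fluconazole as the reference antifungal. Panel covered type strains and clinical isolates of Candida spp. (21 strains). Reference control strains: C. albicans DSMZ 11949, C. glabrata ATCC 90030, C. parapsilosis 22019 and 90018, Issatchenkia orientalis ATCC 6258. MIC in μg/mL; averages given as geometric means.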

A short description of series [3]: Cytotoxicity against human HeLa cells assessed as cell viability after 5 days by fluorescein diacetate assay. Type of series: cell-based.
In series [4] the test system is Candida albicans. Put plainly: Antifungal activity against Candida albicans SC5314 infected in HeLa cells after 5 days by fluorescein diacetate assay. Type of series: functional, organism-based. In a few lines:
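HeLa cells co-incubated with C. albicans and compound for 5 days. Dose–response from resynthesized compounds. Host-cell viability checked microscopically at 18 h, then quantified at day 5 by fluorescein diacetate conversion to a fluorophore by live cells. Wells also inspected visually for yeast growth. Controls: untreated uninfected HeLa (~100%) and untreated infected HeLa (~0%). IC50 derived from infected cells; CC50 as half-maximal cytotoxic concentration.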

The subject of series [5] is Candida albicans. Put plainly: Antifungal activity against Candida albicans SC5314 infected in HeLa cells at 20 uM after 5 days by fluorescein diacetate assay. It is filed as functional, organism-based. In outline:
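Primary HTS: HeLa cells co-incubated with C. albicans plus a single compound at ~20 μM for 5 days. Viability checked microscopically at 18 h and quantified at day 5 by fluorescein diacetate fluorescence. Wells also scanned visually for yeast growth. Hit criterion: >40% signal relative to the uninfected untreated HeLa (~100%) and infected untreated HeLa (~0%) controls.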

Series [6] has as its system Nakaseomyces glabratus. The series can be described thus: Antifungal activity against Candida glabrata ATCC 90030 by broth dilution method. It is filed as functional. In outline:
as §1

Series [7] relates to Candida parapsilosis. The series can be described thus: Antifungal activity against Candida parapsilosis 22019 by broth dilution method. The following applies: Lodderomyces parapsilosis. Type of series: functional. In outline:
as §1
On the technique in general: Broth dilution looks for growth in wells or tubes with falling amounts of substance.

The subject of series [8] is Candida parapsilosis. Put plainly: Antifungal activity against Candida parapsilosis 90018 by broth dilution method. The following applies: Lodderomyces parapsilosis. It is filed as functional. In outline:
as §1

In the next series the test system is Pichia kudriavzevii. Put plainly: Antifungal activity against Issatchenkia orientalis ATCC 6258 by broth dilution method. It is filed as functional. In outline:
as §1

The subject of series [9] is Nakaseomyces glabratus. Put plainly: Antifungal activity against Candida glabrata AN 8626 by broth dilution method. Type of series: functional. In outline:
as §1

Series [10] deals with Nakaseomyces glabratus. The series can be described thus: Antifungal activity against Candida glabrata CG 7 by broth dilution method. Type of series: functional. In a few lines: as §1
The test system of series [11] is Candida albicans. The series can be described thus: Antifungal activity against Candida albicans CA20 by broth dilution method. It is filed as functional. In a few lines: as §1
Series [12] has as its system Candida albicans. The series can be described thus: Antifungal activity against Candida albicans CA21 by broth dilution method. It is filed as functional. In a few lines:
as §1

The test system of series [13] is Candida albicans. Put plainly: Antifungal activity against Candida albicans MY 2902/2008 by broth dilution method. It is filed as functional. In a few lines:
as §1

Series [14] relates to Candida albicans. The series can be described thus: Antifungal activity against Candida albicans SCS 71865 L by broth dilution method. Type of series: functional. In a few lines: as §1
For series [15], the system named is Candida albicans. The series can be described thus: Antifungal activity against Candida albicans Jg 32570 by broth dilution method. Type of series: functional. In outline: as §1
In series [16] the test system is Candida albicans. The series can be described thus: Antifungal activity against Candida albicans AM2001/2007 by broth dilution method. It is filed as functional. In a few lines: as §1
Series [17] deals with Candida albicans. Put plainly: Antifungal activity against Candida albicans AN 1699 by broth dilution method. It is filed as functional. In a few lines:
as §1

Series [18] relates to Candida albicans. Put plainly: Antifungal activity against Candida albicans AN 1994 by broth dilution method. Type of series: functional. In a few lines:
as §1

The next series concerns Candida tropicalis. The series can be described thus: Antifungal activity against Candida tropicalis AN 1946 by broth dilution method. It is filed as functional. In a few lines: as §1
Series [19] has as its system Candida albicans. Put plainly: Antifungal activity against Candida albicans AN 562 by broth dilution method. It is filed as functional. In a few lines: as §1
Series [20] concerns Candida albicans. The series can be described thus: Antifungal activity against Candida albicans VB 1723 by broth dilution method. It is filed as functional. In outline: as §1
Series [21] has as its system Candida albicans. Put plainly: Antifungal activity against Candida albicans AN 3156 by broth dilution method. It is filed as functional. In outline:
as §1

The test system of series [22] is Candida parapsilosis. The series can be described thus: Antifungal activity against Candida parapsilosis AN 5485 by broth dilution method. The following applies: Lodderomyces parapsilosis. It is filed as functional. In outline: as §1
Series [23] has as its system Candida parapsilosis. The series can be described thus: Antifungal activity against Candida parapsilosis AV 7675 by broth dilution method. Type of series: functional. The following applies: Lodderomyces parapsilosis. In a few lines: as §1
Where [24] appears, read: Candida albicans, SC5314, HeLa, 120 h, read-out: IC50.

In brackets after ≈: the same amount, converted by molar mass. Activity calls are given as the source filed them.

On to `Cc1cccc(Cn2c([C@@H](N)C(C)C)nc3ccccc32)c1`, for which the “Ratio CC50/IC50” value in [1] is recorded as 3.2. The MIC against Candida albicans [2] stood at 16 µg/mL (≈ 54.5 µM); against Nakaseomyces glabratus [6], 0.25 µg/mL (≈ 0.852 µM); against Candida parapsilosis [7] it was 1 µg/mL (≈ 3.41 µM); against Candida parapsilosis [8] it was 1 µg/mL (≈ 3.41 µM); in the series with Pichia kudriavzevii, 1 µg/mL (≈ 3.41 µM); against Nakaseomyces glabratus [9], 0.125 µg/mL (≈ 0.426 µM). Moreover, the minimal inhibitory concentration (MIC) in the series on Nakaseomyces glabratus [10] was 32 µg/mL (≈ 109 µM); against Candida albicans [11] it was 0.125 µg/mL (≈ 0.426 µM); against Candida albicans [12], 0.5 µg/mL (≈ 1.7 µM); in the series on Candida albicans [13] it was 32 µg/mL (≈ 109 µM); with Candida albicans [14] it was 32 µg/mL (≈ 109 µM); in the series with Candida albicans [15], 128 µg/mL (≈ 436 µM). In addition, the minimal inhibitory concentration (MIC) came to 16 µg/mL (≈ 54.5 µM) in the series on Candida albicans [16]; 64 µg/mL (≈ 218 µM) with Candida albicans [17]; 32 µg/mL (≈ 109 µM) with Candida albicans [18]; 8 µg/mL (≈ 27.3 µM) with Candida tropicalis; 32 µg/mL (≈ 109 µM) in the series on Candida albicans [19]; 32 µg/mL (≈ 109 µM) against Candida albicans [20]. Besides, the results for the minimal inhibitory concentration (MIC) against Candida albicans [21], with Candida parapsilosis [22] and in the series on Candida parapsilosis [23] were 32 µg/mL (≈ 109 µM), 2 µg/mL (≈ 6.82 µM) and 128 µg/mL (≈ 436 µM), respectively. The CC50 at 120 h in series [3] amounted to 10.6 µM. Further, the half-inhibitory concentration (IC50) in the series on Candida albicans [4] (setting [24]) stood at 3.3 µM. For the same compound, the inhibition entry with Candida albicans [5] was “inactive”.

As for `OC(Cn1cncn1)(Cn1cncn1)c1ccc(F)cc1F` [FLUCONAZOLE], the minimum inhibitory concentration (MIC) against Candida albicans [2] was found to be 2 µg/mL (≈ 6.53 µM); against Nakaseomyces glabratus [6] it was 0.125 µg/mL (≈ 0.408 µM); in the series with Candida parapsilosis [7] it was 1 µg/mL (≈ 3.27 µM); against Candida parapsilosis [8], 0.25 µg/mL (≈ 0.816 µM); with Pichia kudriavzevii it was 0.25 µg/mL (≈ 0.816 µM); with Nakaseomyces glabratus [9], 4 µg/mL (≈ 13.1 µM). In addition, the MIC against Nakaseomyces glabratus [10] was found to be 4 µg/mL (≈ 13.1 µM); with Candida albicans [11], 0.125 µg/mL (≈ 0.408 µM); in the series on Candida albicans [12] it was 0.125 µg/mL (≈ 0.408 µM); with Candida albicans [13], 0.5 µg/mL (≈ 1.63 µM); with Candida albicans [14], 0.125 µg/mL (≈ 0.408 µM); in the series with Candida albicans [15], 128 µg/mL (≈ 418 µM). Also, the MIC with Candida albicans [16] stood at 0.5 µg/mL (≈ 1.63 µM); against Candida albicans [17], 8 µg/mL (≈ 26.1 µM); in the series on Candida albicans [18], 128 µg/mL (≈ 418 µM); in the series on Candida tropicalis, 128 µg/mL (≈ 418 µM); in the series on Candida albicans [19] it was 1 µg/mL (≈ 3.27 µM); against Candida albicans [20], 0.5 µg/mL (≈ 1.63 µM). Further, the results for the MIC in the series with Candida albicans [21], with Candida parapsilosis [22] and with Candida parapsilosis [23] were 8 µg/mL (≈ 26.1 µM), 0.25 µg/mL (≈ 0.816 µM) and 2 µg/mL (≈ 6.53 µM), respectively.

Consider `CCC[C@H](N)c1nc2ccccc2n1Cc1ccc(Cl)cc1`, for which the “Ratio CC50/IC50” value in series [1] turned out to be 14. Moreover, the 50% cytotoxic concentration (CC50) at 120 h in series [3] was found to be 28 µM. For the same compound, the IC50 with Candida albicans [4] (setting [24]) worked out at 2 µM. Also, the inhibition entry with Candida albicans [5] was “inactive”.

On to `CC(C)[C@H](N)c1nc2ccccc2n1Cc1cccc(F)c1`, for which, in series [1], the “Ratio CC50/IC50” value is given as 9.4. The MIC came to 16 µg/mL (≈ 53.8 µM) against Candida albicans [2]; 8 µg/mL (≈ 26.9 µM) with Nakaseomyces glabratus [6]; 16 µg/mL (≈ 53.8 µM) against Candida parapsilosis [7]; 16 µg/mL (≈ 53.8 µM) in the series with Candida parapsilosis [8]; 16 µg/mL (≈ 53.8 µM) against Pichia kudriavzevii; 16 µg/mL (≈ 53.8 µM) against Nakaseomyces glabratus [9]. For the same compound, the minimal inhibitory concentration (MIC) against Nakaseomyces glabratus [10] was 64 µg/mL (≈ 215 µM); in the series with Candida albicans [11], 0.125 µg/mL (≈ 0.42 µM); in the series on Candida albicans [12], 0.125 µg/mL (≈ 0.42 µM); with Candida albicans [13] it was 16 µg/mL (≈ 53.8 µM); against Candida albicans [14] it was 16 µg/mL (≈ 53.8 µM); against Candida albicans [15], 128 µg/mL (≈ 430 µM). Further, the MIC against Candida albicans [16] was determined as 4 µg/mL (≈ 13.5 µM); in the series with Candida albicans [17], 16 µg/mL (≈ 53.8 µM); against Candida albicans [18] it was 2 µg/mL (≈ 6.73 µM); against Candida tropicalis, 32 µg/mL (≈ 108 µM); against Candida albicans [19], 16 µg/mL (≈ 53.8 µM); against Candida albicans [20] it was 4 µg/mL (≈ 13.5 µM). The figures for the MIC against Candida albicans [21], with Candida parapsilosis [22] and in the series on Candida parapsilosis [23] were 16 µg/mL (≈ 53.8 µM), 16 µg/mL (≈ 53.8 µM) and 128 µg/mL (≈ 430 µM), respectively. Moreover, the CC50 at 120 h in series [3] is 20.6 µM. The concentration for half-maximal inhibition (IC50) with Candida albicans [4] (setting [24]) was 2.2 µM. In addition, the inhibition entry in the series with Candida albicans [5] is “inactive”.

Regarding `CC(C)C[C@H](N)c1nc2ccccc2n1Cc1ccc(Cl)cc1`, the “Ratio CC50/IC50” value in [1] amounted to 9. In addition, the cytotoxic concentration (CC50) at 120 h in series [3] was 36 µM. In the series on Candida albicans [4] (setting [24]), the half-maximal inhibitory concentration (IC50) was found to be 4 µM. The inhibition entry in the series on Candida albicans [5] is “inactive”.

Regarding `CC(C)[C@@H](N)c1nc2ccccc2n1Cc1cccc(Cl)c1`, the half-inhibitory concentration (IC50) entry in the series with Candida albicans [4] (hela) is “Not Active”.

For orientation: MIC means the smallest concentration in the dilution series that meets the test's criterion for growth inhibition. Lower therefore signals a more susceptible organism. In general, CC50 refers to the concentration giving 50% cytotoxicity. By IC50 is commonly meant the concentration that inhibits the measured activity by half.
